How the values were obtained:
Format in all cases: functional, cell-based
HepG2 = assay: Cytotoxicity against human HepG2 cells after 24 hrs by SRB assay; details: HepG2, 24 h
Method in brief: (§1)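 Monolayer cultures kept in RPMI-1640 with 5% heat-inactivated FBS, 2 mM glutamine, penicillin 100 U/mL and streptomycin, at 37 °C in humidified 5% CO₂. Exponentially growing cells were obtained by plating 1.5×10^5 cells/mL and incubating 24 h before treatment. Vehicle controls received DMSO at 0.5%, the maximum used in each assay.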

[1] = Cytotoxicity against human HONE1 cells after 24 hrs by SRB assay; details: HONE1, 24 h; method in brief: as §1
[2] = Cytotoxicity against human DLD1 cells after 24 hrs by SRB assay; details: DLD-1, 24 h; method in brief: as §1
NUGC = assay: Cytotoxicity against human NUGC cells after 24 hrs by SRB assay; method in brief: as §1
[3] = Cytotoxicity against human MCF cells after 24 hrs by SRB assay; method in brief: as §1
[4] = Cytotoxicity against human HA22T cells after 24 hrs by SRB assay; method in brief: as §1
[5] = Cytotoxicity against human WI38 cells after 24 hrs by SRB assay; details: WI-38, 24 h
Method in brief: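 Normal fibroblasts were grown as monolayer in RPMI-1640 with 5% heat-inactivated FBS, 2 mM glutamine, penicillin 100 U/mL and streptomycin, at 37 °C in humidified 5% CO₂. Untreated control cells were exposed to the maximum DMSO vehicle concentration (0.5%) used in each assay.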

Compound	IC50 (HepG2) [nM]	IC50 [1] [nM]	IC50 [2] [nM]	IC50 (NUGC) [nM]	IC50 [3] [nM]	IC50 [4] [nM]	IC50 [5] [nM]
Clc1ccccc1-c1nn2c(-c3ccncc3)nnc2s1	1330	1170	2660	3220	2180	1260	–
c1ccc(-c2nn3c(-c4ccncc4)nnc3s2)cc1	1360	2430	3360	1280	1540	1260	–
N#CN=C(NCCCCCCOc1ccc(Cl)cc1)Nc1ccncc1 [CHS-828]	–	15	–	–	18	–	–
S=C(Nc1ccc(Cl)cc1)Nn1c(S)nnc1-c1ccncc1	2020	1220	2250	2120	3230	2010	2190
CC(=O)Nn1c(S)nnc1-c1ccncc1	53	1180	42	44	2100	166	–
c1ccc(C2=Nn3c(nnc3-c3ccncc3)SC2)cc1	469	110	2350	59	80	122	–
Cc1ccc(Nc2nn3c(-c4ccncc4)nnc3s2)cc1	312	3280	1380	540	120	277	480
Cc1nn2c(-c3ccncc3)nnc2s1	2740	1080	3280	2190	219	1720	650
Brc1ccc(C2=Nn3c(nnc3-c3ccncc3)SC2)cc1	2290	1780	2380	2490	2270	2060	–
Brc1ccc(Nc2nn3c(-c4ccncc4)nnc3s2)cc1	128	2220	320	136	229	782	–
COc1ccc(NC(=S)Nn2c(S)nnc2-c2ccncc2)cc1	1300	2270	2290	1820	1670	2370	–
COc1ccc(Nc2nn3c(-c4ccncc4)nnc3s2)cc1	333	2220	128	56	215	282	–
Cc1ccc(NC(=S)Nn2c(S)nnc2-c2ccncc2)cc1	1230	1290	2150	2770	2170	2380	–
Clc1ccc(-c2nn3c(-c4ccncc4)nnc3s2)c(Cl)c1	2260	1170	1190	2160	3220	3070	–
O=C(Nn1c(S)nnc1-c1ccncc1)c1ccc([N+](=O)[O-])cc1	89	2280	266	360	1090	1110	–
Clc1ccc(Nc2nn3c(-c4ccncc4)nnc3s2)cc1	1980	2260	3260	1290	1260	3070	–
S=C(Nc1ccc(Br)cc1)Nn1c(S)nnc1-c1ccncc1	2780	1680	3270	3290	1590	3200	1290
Clc1ccc(-c2nn3c(-c4ccncc4)nnc3s2)cc1	1230	488	49	25	1620	120	–

— ChEMBL document CHEMBL3352138, “Synthesis of novel 1,2,4-triazoles, triazolothiadiazines and triazolothiadiazoles as potential anticancer agents” (Eur J Med Chem, 2014)
